Results: ChEMBL document CHEMBL4680166, “Dual-functional conjugates improving cancer immunochemotherapy by inhibiting tubulin polymerization and indoleamine-2,3-dioxygenase” (Eur J Med Chem, 2020)
Activity calls are given as the source filed them. No cut-off for these calls is given here.

Legend:
HeLa [1] = assay: Anticancer activity against human HeLa cells assessed as inhibition of cell proliferation measured after 72 hrs by MTT assay; type: functional, cell-based
Procedure, shortened: (§1)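 Cells (A549, PC-3, HeLa, HUVEC) grown in DMEM with 10% FBS at 37 °C, 5% CO₂. Seeded at 5 × 10⁴ cells/well and allowed 24 h to attach, then exposed 72 h to a concentration series from DMSO stocks. MTT was added for 4 h and formazan dissolved in DMSO, read at 490 nm. Survival taken relative to untreated control. IC50 by Bliss method, three repeats.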

HUVEC = assay: Cytotoxicity against HUVEC cells assessed as inhibition of cell proliferation measured after 72 hrs by MTT assay; type: cell-based; conditions: Homo sapiens; procedure, shortened: as §1
HeLa [2] = assay: Inhibition of IDO1 expression in hIFNgamma-stimulated human HeLa cells at 0.5 uM measured after 24 hrs by western blot assay; type: functional
Procedure, shortened: (§2)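 HeLa cells were treated 24 h at 37 °C and lysed in buffer containing PMSF. Protein quantified by BCA, equal amounts separated by SDS-PAGE and transferred to nitrocellulose. Blocked in 5% milk, primary antibodies overnight at 4 °C, peroxidase secondary 2 h at 25 °C. Detection by chemiluminescence, β-actin as loading control.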

HeLa [3] = assay: Induction of apoptosis in human HeLa cells assessed as upregulation of Bax protein expression at 0.5 uM measured after 24 hrs by western blot analysis; type: functional, cell-based; procedure, shortened: as §2
HeLa [4] = assay: Induction of apoptosis in human HeLa cells assessed as down regulation of Bcl-2 protein expression at 0.5 uM measured after 24 hrs by western blot analysis; type: functional, cell-based; procedure, shortened: as §2
A549 = assay: Anticancer activity against human A549 cells assessed as inhibition of cell proliferation measured after 72 hrs by MTT assay; type: functional, cell-based; conditions: A549, 72 h; procedure, shortened: as §1
HeLa [5] = assay: Induction of apoptosis in human HeLa cells assessed as late apoptotic cells at 0.5 uM measured after 24 hrs by Annexin-V-FITC and PI staining based flow cytometry (reference value: 0.199%); type: functional
Procedure, shortened: (§3)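 HeLa cells were treated 24 h, washed twice in PBS and resuspended in binding buffer. Stained with annexin V-FITC and PI for 30 min in the dark at room temperature, then analysed by flow cytometry.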

PC-3 = assay: Anticancer activity against human PC3 cells assessed as inhibition of cell proliferation measured after 72 hrs by MTT assay; type: functional, cell-based; conditions: PC-3, 72 h; procedure, shortened: as §1
HeLa [6] = assay: Induction of apoptosis in human HeLa cells assessed as early apoptotic cells at 0.5 uM measured after 24 hrs by Annexin-V-FITC and PI staining based flow cytometry (reference value: 2.58%); type: functional; procedure, shortened: as §3
[7] = Toxicity in BALB/c nude mouse transfected with human HeLa cells assessed as liver damage at 15 mg/kg/day, iv for 21 days by H&E staining based immunohistochemistry; type: organism-based; conditions: in vivo, 504 h, time 21 day
Procedure, shortened: (§4)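 After 3 weeks of daily iv dosing of HeLa-xenografted nude mice, organs were taken from one mouse per group. Fixed in 4% paraformaldehyde, paraffin-embedded and sectioned. Stained with Harris hematoxylin and eosin-phloxine, then examined microscopically for histopathology.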

HeLa [8] = assay: Induction of apoptosis in human HeLa cells assessed as cell membrane integrity loss, chromatin condensation and apoptotic body formation by measuring reduction in green fluorescence intensity at 0.5 uM measured after 24 hrs by AO/EB dual staining based fluorescence microscopy; type: functional
HeLa [9] = assay: Potency index, ratio of CA-4 IC50 to test compound IC50 for anticancer activity against human HeLa cells after 72 hrs by MTT assay; type: functional
[10] = Toxicity in BALB/c nude mouse transfected with human HeLa cells assessed as body weight changes at 30 mg/kg/day, iv for 21 days; type: organism-based; conditions: in vivo, 504 h, time 21 day
Procedure, shortened: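 Five-week-old male BALB/c nude mice (18-22 g) were inoculated s.c. in the right armpit with HeLa cells (1 × 10⁷ cells/0.1 mL/mouse). At a tumour volume of 120-150 mm³, mice were randomised, five per group. Dosing was i.v. via the tail vein once daily for 21 days, in Tween 80/physiological saline; controls got an equal volume of saline. Body weight was recorded every 2 days.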

HeLa [11] = assay: Induction of apoptosis in human HeLa cells assessed as cell membrane integrity loss, chromatin condensation and apoptotic body formation by measuring strengthened orange fluorescence intensity at 0.5 uM measured after 24 hrs by AO/EB dual staining based fluorescence microscopy; type: functional
HeLa [12] = assay: Induction of apoptosis in human HeLa cells assessed as necrotic cells at 0.5 uM measured after 24 hrs by Annexin-V-FITC and PI staining based flow cytometry (reference value: 0.956%); type: functional; procedure, shortened: as §3
HeLa [13] = assay: Induction of apoptosis in human HeLa cells assessed as upregulation of PARP protein expression at 0.5 uM measured after 24 hrs by western blot analysis; type: functional, cell-based; procedure, shortened: as §2
[14] = Toxicity in BALB/c nude mouse transfected with human HeLa cells assessed as heart damage at 15 mg/kg/day, iv for 21 days by H&E staining based immunohistochemistry; type: organism-based; conditions: in vivo, 504 h, time 21 day; procedure, shortened: as §4
HeLa [15] = assay: Induction of cell cycle arrest in human HeLa cells assessed as accumulation at G2/M phase at 0.5 uM measured after 24 hrs by propidium iodide/RNAse staining based flow cytometry (reference value: 10.7%); type: functional
HeLa [16] = assay: Induction of intracellular reactive oxygen species generation in human HeLa cells at 0.5 uM measured after 24 hrs by DCFH-DA staining based flow cytometry (reference value: 6.47%); type: functional

Structure (SMILES): COc1ccc(/C=C\c2cc(OC)c(OC)c(OC)c2)cc1OC(=O)c1cccc(Cn2cc(CCOC(=O)[C@H](N)Cc3cn(C)c4ccccc34)nn2)c1
- IC50 (HeLa [1]): 0.07 µM
- IC50 (HUVEC): 1.52 µM
- inhibition (HeLa [2]): Active
- Activity (HeLa [3]): Active
- Activity (HeLa [4]): Active
- IC50 (A549): 0.22 µM
- Activity (HeLa [5]): 11%
- IC50 (PC-3): 0.46 µM
- Activity (HeLa [6]): 41.1%
- Activity [7]: Non-Toxic
- Activity (HeLa [8]): Active
- fold change (FC) (HeLa [9]): 3
- Activity [10]: Non-Toxic
- Activity (HeLa [11]): Active
- Activity (HeLa [12]): 0.637%
- Activity (HeLa [13]): Active
- Activity [14]: Non-Toxic
- Activity (HeLa [15]): 76.27%
- Activity (HeLa [16]): 49.7%
